High-throughput results deposited in PubChem BioAssay by several laboratories.
Only some compounds are listed: those with a hit (about 1.6% of all), similar ones and a draw of the others.
ADAM10 inh: human ADAM10 inhibitors, primary screen, biochemical, QFRET, HTS; Disintegrin and metalloproteinase domain-containing protein 10 (Homo sapiens), O14672; recombinant ADAM10, EDANS/DABCYL FRET peptide cleavage, 3 h; inhibition, % at 7 µM; 370,000 compounds, 0.62% hits; AID 720582, 2013;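 active means inhibition above a per-campaign cutoff equal to the mean of compounds falling between control-based bounds plus 3 SD, cut at about 20% in these data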
MT1-MMP act inh: blockers of MT1-MMP proenzyme processing, primary screen, HT1080 RFP-PRO-GFP cells, GFP/RFP fluorescence; 360,000 compounds, 0.061% hits; GFP/RFP ratio fluorescence, overnight; percent of plate control window, DMSO zero; AID 651647, 2012; GFP/RFP ratio change, % at 20 µM; Matrix metalloproteinase-14 (Homo sapiens), P50281;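 active means GFP/RFP ratio change of at least 30% with cell ATP level not reduced by more than half and red fluorescence within 50% of control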
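Assay system: HT1080 RFP-PRO-GFP cells | Dosing: 20 µM single dose, 1% DMSO | Incubation: Cells overnight before dosing, compound overnight, 37 °C, 5% CO2 | Evaluation: GFP/RFP fluorescence ratio | Control set: DMSO-only wells and HT1080 RFP-L50D-GFP cell wells as references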
ADAM17 inh: ADAM17 inhibitors, primary screen, biochemical, QFRET | recombinant ADAM17, EDANS/DABCYL FRET peptide cleavage | AID 720648, 2013 | inhibition, % at 6.95 µM | Disintegrin and metalloproteinase domain-containing protein 17 (Homo sapiens), P78536 | 370,000 compounds, 0.83% hits;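 active means inhibition above the mean of compounds lying between control limits plus 3 SD, set per campaign, cut at about 8.5% in these data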
Tn7 DDE FP: inhibitors of Tn7 peptide binding to fibrin DD(E), primary screen, biochemical, fluorescence polarization, human fibrin, Tn7 probe. AID 720508, 2013. FP displacement of FITC-Tn7 peptide from fibrin DD(E); 0% = median of compound wells per plate. 370,000 compounds, 0.13% hits. inhibition, % at 8.3 µM. Fibrinogen beta chain (Homo sapiens), P02675;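 active means inhibition above the mean of compounds falling within the control limits plus 3 SD of them, cut at about 14% in these data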
Target sequence (P02675 whole entry, looked up): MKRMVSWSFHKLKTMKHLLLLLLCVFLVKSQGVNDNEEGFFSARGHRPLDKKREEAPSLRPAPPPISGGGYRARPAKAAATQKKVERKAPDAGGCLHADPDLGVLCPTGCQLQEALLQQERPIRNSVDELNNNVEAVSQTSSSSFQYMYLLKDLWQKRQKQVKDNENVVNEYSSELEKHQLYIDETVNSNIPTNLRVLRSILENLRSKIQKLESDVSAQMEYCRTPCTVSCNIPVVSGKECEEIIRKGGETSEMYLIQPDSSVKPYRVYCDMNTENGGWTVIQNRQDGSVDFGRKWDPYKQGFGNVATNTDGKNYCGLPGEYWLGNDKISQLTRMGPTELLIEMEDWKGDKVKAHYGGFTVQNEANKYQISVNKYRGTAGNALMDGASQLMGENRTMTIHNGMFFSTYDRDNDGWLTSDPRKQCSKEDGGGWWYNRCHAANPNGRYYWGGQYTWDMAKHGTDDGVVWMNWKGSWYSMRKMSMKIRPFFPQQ
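assay system = human clot-derived fibrin DD(E) complex | quantity = Fibrin-DD(E) at 2 µM final | timing = 10 min preincubation, 3 h with tracer, room temperature | signal = fluorescence polarization | measure = percent inhibition | benchmarks = high control wells with 10 µM unlabelled Aha-Tn7 peptide (full inhibition) | replicates = singlicate testing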
DDE Tn6 FP inh: inhibitors of Tn6 peptide binding to fibrin DD(E), primary screen, biochemical, fluorescence polarization, human fibrin, Tn6 probe | Fibrin DD(E) TRITC-Tn6 fluorescence polarization displacement | Fibrinogen beta chain (Homo sapiens), P02675 | AID 720509, 2013 | inhibition, % at 8.3 µM | 370,000 compounds, 0.21% hits;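 active means inhibition above a per-campaign cutoff: mean of compounds within control limits plus 3 SD, cut at about 15% in these data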
DDE Tn6 FP ctr: counter-screen for inhibitors of Tn6 peptide binding to fibrin DD(E); shares compounds with DDE Tn6 FP inh; TRITC-Tn6 fluorescence polarization displacement; 0% = median of compound wells, not DMSO; inhibition, % at 8.3 µM; 680 compounds, 2% hits; AID 720621;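 active means inhibition above the mean of test compounds lying between the control limits plus 3 SD of those, cut at about 14% in these data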
DDE Tn6 confirm: inhibitors of Tn6 peptide binding to fibrin DD(E), confirmation, biochemical, fluorescence polarization, human fibrin, Tn6 probe; FP displacement of TRITC-Tn6 peptide from DD(E); 0% = per-plate median of test wells; shares compounds with DDE Tn6 FP inh; inhibition, % at 8.3 µM; 680 compounds, 10% hits; AID 720631, 2013;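 active means inhibition above the mean of compounds lying within the control limits plus 3 SD, cut at about 16% in these data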
ADAM10 confirm: human ADAM10 inhibitors, confirmation, biochemical, QFRET, triplicate | shares compounds with ADAM10 inh | ADAM10 QFRET peptide cleavage, EDANS fluorescence | inhibition, % at 6.95 µM | 2,100 compounds, 1% hits | AID 743208, 2013;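 active means inhibition above about 20% chosen separately for each screening run, limit read from the data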
ADAM17 counter: ADAM17 inhibitors, counter-screen for ADAM10 exosite inhibitor project, biochemical, QFRET, high throughput. inhibition, % at 6.95 µM. 2,100 compounds, 0.5% hits. ADAM17 QFRET peptide cleavage, EDANS fluorescence. shares compounds with ADAM10 inh;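 active means mean triplicate inhibition above the solvent-only control wells' mean plus 3 SD, cut at about 12% in these data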
ADAM10 counter: ADAM10 inhibitors, counter-screen for ADAM17 exosite inhibitor project, biochemical, FRET, human ADAM10; shares compounds with ADAM17 inh; recombinant ADAM10, EDANS/DABCYL FRET peptide cleavage, 3 h; inhibition, % at 6.95 µM; 2,900 compounds, 47% hits; AID 743256, 2014;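 active means mean inhibition over the triplicate runs exceeds the activity threshold set in the earlier primary screen, cut at about 20% in these data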
ADAM17 confirm: ADAM17 inhibitors, hit retest, confirmation, biochemical, QFRET peptide cleavage. shares compounds with ADAM17 inh. recombinant ADAM17, EDANS/DABCYL QFRET peptide cleavage. inhibition, % at 6.95 µM. 2,900 compounds, 65% hits. AID 743257, 2014;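 active means mean inhibition across replicates above the hit cutoff set in the primary screen, cut at about 8.5% in these data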
A number is an active result; - = inactive; . = not tested or not shown.

SMILES	ADAM10 inh	MT1-MMP act inh	ADAM17 inh	Tn7 DDE FP	DDE Tn6 FP inh	ADAM10 confirm	ADAM17 counter	others
Cc1ccc(S(=O)(=O)NCCC(c2ccccc2)c2ccco2)cc1 (configuration not stated)	-	-	-	-	-	.	.
O=C(CC1CCCC1)N1CC[C@H]2[C@H](CCCN2Cc2ccccc2)C1	-	.	-	-	-	.	.
COc1ccc(Nc2c(-c3cc4ccccc4o3)nc3nc(C)cc(C)n23)cc1	-	-	-	-	-	.	.
NS(=O)(=O)c1ccc(NC(=O)c2ccc(-c3ccccc3)cc2)cc1	-	-	-	-	-	.	.
Cc1ccccc1S(=O)(=O)N1C(c2ccc(Cl)c(Cl)c2)CC=C(C(=O)O)C1c1cccc(Br)c1 (configuration not stated)	20.1	-	-	-	-	-	-
COc1cccc(OC)c1C(=O)OCC(=O)Nc1ccc(OC(F)(F)F)cc1	27	-	10	-	-	-	-	ADAM10 counter=-;ADAM17 confirm=-
CC(C)NC(=O)c1onc(CSc2ccccc2)c1C(=O)O	-	-	-	-	-	.	.
COc1ccccc1C(CCNS(=O)(=O)c1ccc(C)cc1)c1ccco1 (configuration not stated)	21.4	-	9.3	-	-	-	-	ADAM10 counter=27.2;ADAM17 confirm=17.6
Cc1onc(-c2ccccc2)c1C(=O)OCC(=O)Nc1ccc(OC(F)(F)F)cc1	25	-	9.4	-	-	-	-	ADAM10 counter=33;ADAM17 confirm=17
CCCN(CC1CC1)C(=O)c1oc(=O)c2ccccc2c1-c1ccc(C)cc1	-	.	-	-	-	.	.
O=C(CSc1nnc(SCc2cccc3ccccc23)s1)Nc1ccc(S(=O)(=O)Nc2nccs2)cc1	35.1	.	10.8	-	21.7	-	-	DDE Tn6 FP ctr=-;DDE Tn6 confirm=16.6;ADAM10 counter=25.7;ADAM17 confirm=11.4
CCOc1ccccc1OCCCC(=O)N1CCN(S(=O)(=O)c2ccc(Cl)cc2)CC1	-	-	-	-	-	.	.
Cc1ccc(NC(=O)CSc2nn(-c3ccccc3)c(=S)s2)cc1S(=O)(=O)N(C)C	22	-	9.0	-	-	-	-	ADAM10 counter=33;ADAM17 confirm=19
CCCCCCCCN1C(=O)[C@@H](CC(=O)NCc2ccc(OC)c(OC)c2)C[C@@]2(C(=O)OC)C1=C[C@H](C(C)(C)C)O[C@@H]2C	-	.	-	-	-	.	.
OC(c1ccc(F)c(F)c1)c1ncc(-c2cccc(C(F)(F)F)c2)[nH]1 (configuration not stated)	-	-	-	-	-	.	.
C[C@H]1C(c2ccccc2F)O[C@]2(C[C@H](O)c3c(ccc4ccccc34)O2)C[C@@H]1O (some centres not stated)	-	.	-	-	-	.	.
CN(C)c1nc2c(c(=O)[nH]c(=O)n2C)n1CCCc1ccccc1	-	-	-	-	-	.	.
C[C@@H]1CN([C@H](C)CO)C(=O)c2cc(NC(=O)Nc3ccc(C(F)(F)F)cc3)ccc2O[C@H]1CN(C)S(=O)(=O)c1ccccc1	28.3	-	11.0	-	48.4	-	-	DDE Tn6 FP ctr=14.4;DDE Tn6 confirm=-;ADAM10 counter=28.0;ADAM17 confirm=15.7
CCOC(=O)C1C(C(=O)OCC)C2C(=O)C3C(C(=O)OCC)C(C(=O)OCC)C3C(=O)C12 (configuration not stated)	-	-	-	-	-	.	.
C=CCC[C@H](Cc1ccc(F)cc1)C(=O)OC[C@H](Cc1c[nH]c2ccccc12)NC(=O)[C@@H](CC=C)CC(=O)N[C@H](CO)Cc1ccccc1	30	-	12	-	-	-	-	ADAM10 counter=38;ADAM17 confirm=22
COc1cccc(CNC(=O)C2=C(C)C(=O)OC23CCC(C)CC3)c1 (configuration not stated)	-	-	-	-	19	.	.	DDE Tn6 FP ctr=-;DDE Tn6 confirm=-
CC(C)c1ccc(Nc2nc(NCc3ccco3)nc(N3CCOCC3)n2)cc1	31	-	12	-	-	-	-	ADAM10 counter=23;ADAM17 confirm=13
COCOCCn1cc(CN2CCS(=O)(=O)N(Cc3ccc(-c4ccc(Cl)c(Cl)c4)cc3)C(C(C)C)C2=O)nn1 (configuration not stated)	26.6	-	9.1	-	-	-	-	ADAM10 counter=28.2;ADAM17 confirm=19.8
C[C@@H]1CN([C@@H](C)CO)C(=O)c2cccc(NC(=O)Nc3cccc4ccccc34)c2O[C@H]1CN(C)S(=O)(=O)c1ccc(Cl)cc1	-	.	-	-	-	.	.
CCOC(=O)C1=C(C)N(c2ccccc2)C(=O)/C1=C\c1cccs1	-	-	-	-	-	.	.
SMILES	ADAM10 inh	MT1-MMP act inh	ADAM17 inh	Tn7 DDE FP	DDE Tn6 FP inh	ADAM10 confirm	ADAM17 counter	others
OC[C@@H]1CN(Cc2ccc(-c3ccccc3)cc2)C[C@H](n2cnc3c(NCc4ccc(F)cc4)ncnc32)O1	23	-	8.9	-	-	-	-	ADAM10 counter=29;ADAM17 confirm=18
Cc1sc2nc(CSc3ccccc3)nc(N3CCC(C(N)=O)CC3)c2c1C	20.1	-	-	-	-	-	-
COc1ccccc1NS(=O)(=O)c1cccc(NC(=O)Nc2ccc(Cl)cc2)c1	56.0	-	25.8	-	170.1	-	-	DDE Tn6 FP ctr=-;DDE Tn6 confirm=23.2
O=C(Nc1ccccc1Cc1ccccc1)c1oc2ccccc2c1COc1ccccc1	-	-	-	-	-	.	.
O=C(Nc1cccc(Cl)c1)c1cc(S(=O)(=O)NCCc2ccc(Cl)cc2)ccc1F	28.9	-	13.1	-	-	-	-	ADAM10 counter=34.1;ADAM17 confirm=17.4
O=C(O)COc1ccc2nsnc2c1Cl	-	-	-	-	-	.	.
